What all share (assay type): functional
For assay [1], the system named is Rattus norvegicus. As to the kind of experiment: Anti-inflammatory activity against Carrageenan-induced paw oedema rat model at 20 mg/kg after 3 hrs. In short, it runs like this: (§1)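 Rat carrageenan paw oedema; compound dosed orally as suspension in 1% carboxymethyl cellulose, six rats per group. Paw volume by mercury displacement plethysmography immediately before and at the stated time after carrageenan injection. Percent oedema inhibition computed from pre/post paw volumes of treated versus vehicle-control rats; one-way ANOVA versus control.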

Assay [2] relates to Rattus norvegicus. The experiment in a line: Anti-inflammatory activity against Carrageenan-induced paw oedema rat model at 20 mg/kg after 2 hrs. Summed up:
as §1

Assay [3] concerns Mus musculus. As to the kind of experiment: Analgesic activity in Wistar Albino mouse at 20 mg/kg, po after 3 hrs by tail-flick technique. In short, it runs like this:
(§2)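 Tail-flick in Wistar albino mice (25–35 g, either sex, randomly selected), compound given orally as suspension in 1% carboxymethyl cellulose; six animals per group. Reaction time read before dosing and after dosing, cut-off 10 s. Percent analgesic activity = (T2 − T1)/(10 − T1) × 100, T1/T2 being pre/post reaction times; mean of n = 6, one-way ANOVA versus control.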

In assay [4] the test system is Rattus norvegicus. The experiment in a line: Anti-inflammatory activity against Carrageenan-induced paw oedema rat model at 20 mg/kg after 30 min. Summed up: as §1
Assay [5] deals with Mus musculus. The experiment in a line: Analgesic activity in Wistar Albino mouse at 20 mg/kg, po after 2 hrs by tail-flick technique. Summed up: as §2
Assay [6] deals with Mus musculus. The experiment in a line: Analgesic activity in Wistar Albino mouse at 20 mg/kg, po after 1 hr by tail-flick technique. In short, it runs like this: as §2
Assay [7] concerns Mus musculus. The experiment in a line: Analgesic activity in Wistar Albino mouse at 10 mg/kg, po after 30 mins by tail-flick technique. Summed up: as §2
Assay [8] deals with Mus musculus. The experiment in a line: Analgesic activity in Wistar Albino mouse at 10 mg/kg, po after 3 hrs by tail-flick technique. Summed up:
as §2

Assay [9] relates to Rattus norvegicus. As to the kind of experiment: Anti-inflammatory activity against Carrageenan-induced paw oedema rat model at 10 mg/kg after 3 hrs. Summed up:
as §1

Assay [10] has as its system Rattus norvegicus. The experiment in a line: Anti-inflammatory activity against Carrageenan-induced paw oedema rat model at 10 mg/kg after 30 mins. In short, it runs like this:
as §1

In assay [11] the test system is Rattus norvegicus. The experiment in a line: Anti-inflammatory activity against Carrageenan-induced paw oedema rat model at 10 mg/kg after 2 hrs. Summed up:
as §1

The test system of assay [12] is Mus musculus. As to the kind of experiment: Analgesic activity in Wistar Albino mouse at 20 mg/kg, po after 30 mins by tail-flick technique. Summed up: as §2
The test system of assay [13] is Rattus norvegicus. As to the kind of experiment: Anti-inflammatory activity against Carrageenan-induced paw oedema rat model at 10 mg/kg after 1 hr. Summed up: as §1
Assay [14] relates to Rattus norvegicus. As to the kind of experiment: Anti-inflammatory activity against Carrageenan-induced paw oedema rat model at 20 mg/kg after 1 hr. In short, it runs like this: as §1
Assay [15] has as its system Mus musculus. As to the kind of experiment: Analgesic activity in Wistar Albino mouse at 10 mg/kg, po after 1 hr by tail-flick technique. Summed up:
as §2

Assay [16] relates to Mus musculus. The experiment in a line: Analgesic activity in Wistar Albino mouse at 10 mg/kg, po after 2 hrs by tail-flick technique. In short, it runs like this: as §2

Here are results for twelve compounds from ChEMBL document CHEMBL1144538, “Synthesis and pharmacological evaluation of some 3-phenyl-2-substituted-3H-quinazolin-4-one as analgesic, anti-inflammatory agents” (2007).

The structures appear in SMILES notation.

With `COc1ccc(/C=N\Nc2nc3ccccc3c(=O)n2-c2ccccc2)cc1`, the Activity in [1] came to 30%; in assay [2], 37%; in [3] it was 29%; in assay [4] it was 33%; in [5], 50%; in assay [6], 49%. Further, the Activity in [7] amounted to 38%; in assay [8] it was 30%; in [9], 24%; in assay [10], 28%; in [11], 32%; in assay [12] it was 42%. The Activity turned out to be 30% in assay [13], 37% in assay [14], 42% in assay [15] and 43% in assay [16].

Take `O=c1c2ccccc2nc(N/N=C\c2ccc([N+](=O)[O-])cc2)n1-c1ccccc1`: the Activity came to 32% in [1]; 36% in assay [2]; 33% in assay [3]; 35% in assay [4]; 47% in assay [5]; 45% in assay [6]. The Activity was 34% in assay [7]; 27% in [8]; 20% in [9]; 25% in assay [10]; 30% in assay [11]; 38% in assay [12]. Besides, the Activity in [13] is given as 28%; in [14] it was 35%; in [15] it was 39%; in [16] it was 39%.

For the compound `O=c1c2ccccc2nc(N/N=C\c2ccc(Cl)cc2)n1-c1ccccc1`, the Activity was determined as 25% in assay [1]; 37% in [2]; 35% in [3]; 29% in assay [4]; 48% in [5]; 45% in assay [6]. The Activity in assay [7] is given as 32%; in [8], 27%; in [9] it was 23%; in [10] it was 26%; in assay [11], 30%; in [12], 40%. Moreover, the Activity in assay [13] is recorded as 28%; in assay [14], 32%; in [15] it was 34%; in assay [16] it was 42%.

On to `O=c1c2ccccc2nc(N/N=C\c2ccccc2Cl)n1-c1ccccc1`, for which the Activity is reported as 25% in assay [1]; 35% in assay [2]; 36% in [3]; 27% in [4]; 42% in assay [5]; 39% in [6]. The Activity in [7] is listed as 29%; in [8], 25%; in assay [9] it was 20%; in [10] it was 21%; in [11], 26%; in [12], 37%. Besides, the Activity in assay [13] stood at 24%; in assay [14], 32%; in [15], 30%; in assay [16], 37%.

As for `O=c1c2ccccc2nc(NN=C2CCCCC2)n1-c1ccccc1`, the Activity in assay [1] is listed as 35%; in [2], 42%; in [3], 37%; in [4] it was 39%; in assay [5], 53%; in assay [6], 51%. Besides, the Activity stood at 33% in [7]; 25% in assay [8]; 27% in assay [9]; 29% in assay [10]; 36% in [11]; 50% in assay [12]. The Activity in [13] came out at 33%; in assay [14], 42%; in assay [15], 40%; in assay [16], 46%.

In the case of `C/C(=N\Nc1nc2ccccc2c(=O)n1-c1ccccc1)c1ccccc1`, the Activity in assay [1] turned out to be 33%; in assay [2], 46%; in assay [3], 36%; in assay [4], 38%; in [5] it was 57%; in assay [6], 53%. Besides, the Activity is 38% in [7]; 29% in assay [8]; 29% in assay [9]; 31% in assay [10]; 38% in assay [11]; 50% in [12]. For the same compound, the Activity in assay [13] came to 35%; in [14] it was 42%; in assay [15] it was 43%; in [16], 43%.

For `CCC/C(C)=N/Nc1nc2ccccc2c(=O)n1-c1ccccc1`, the Activity in [1] amounted to 41%; in assay [2], 60%; in assay [3], 45%; in [4] it was 46%; in assay [5] it was 62%; in assay [6], 62%. For the same compound, the Activity in assay [7] was determined as 43%; in assay [8], 33%; in assay [9], 33%; in assay [10] it was 35%; in assay [11], 42%; in assay [12], 56%. In addition, the Activity in [13] was found to be 41%; in assay [14] it was 58%; in assay [15], 48%; in [16] it was 50%.

For `CC/C(C)=N/Nc1nc2ccccc2c(=O)n1-c1ccccc1`, the Activity turned out to be 36% in assay [1]; 47% in [2]; 42% in assay [3]; 38% in assay [4]; 61% in [5]; 59% in [6]. In addition, the Activity in assay [7] was 41%; in assay [8], 31%; in [9] it was 26%; in assay [10], 32%; in assay [11], 37%; in assay [12], 55%. Besides, the Activity was found to be 36% in [13], 45% in assay [14], 43% in [15] and 50% in assay [16].

For `O=c1c2ccccc2nc(NN=C(c2ccccc2)c2ccccc2)n1-c1ccccc1`, the Activity was 35% in assay [1]; 42% in assay [2]; 36% in assay [3]; 36% in assay [4]; 46% in assay [5]; 41% in assay [6]. Also, the Activity came out at 33% in assay [7]; 29% in assay [8]; 26% in assay [9]; 27% in [10]; 35% in [11]; 39% in [12]. The Activity was 33% in assay [13], 39% in assay [14], 36% in assay [15] and 41% in assay [16].

`CCC(CC)=NNc1nc2ccccc2c(=O)n1-c1ccccc1`: the Activity in [1] worked out at 36%; in assay [2], 56%; in [3] it was 49%; in [4] it was 43%; in assay [5] it was 72%; in [6], 69%. Further, the Activity was found to be 49% in assay [7]; 41% in assay [8]; 32% in [9]; 34% in assay [10]; 39% in [11]; 63% in assay [12]. For the same compound, the Activity in [13] was determined as 35%; in [14], 52%; in assay [15], 55%; in assay [16] it was 58%.

For `O=c1c2ccccc2nc(N/N=C\c2ccccc2)n1-c1ccccc1`, the Activity in [1] was 26%; in assay [2], 43%; in assay [3], 31%; in assay [4], 36%; in assay [5], 53%; in assay [6] it was 50%. In addition, the Activity in assay [7] is 35%; in assay [8], 29%; in [9] it was 29%; in assay [10], 28%; in assay [11] it was 35%; in assay [12], 46%. Also, the Activity in [13] is listed as 32%; in [14], 40%; in assay [15] it was 38%; in assay [16], 41%.

In the case of `O=C1Nc2ccccc2/C1=N\Nc1nc2ccccc2c(=O)n1-c1ccccc1`, the Activity was 30% in [1]; 39% in [2]; 35% in [3]; 32% in [4]; 55% in assay [5]; 51% in assay [6]. Besides, the Activity turned out to be 36% in assay [7]; 30% in [8]; 23% in [9]; 27% in [10]; 31% in assay [11]; 47% in assay [12]. In addition, the Activity in assay [13] was 30%; in [14] it was 36%; in assay [15] it was 37%; in assay [16], 40%.
